According to ChEMBL document CHEMBL1806448, “Optimization of a pyrazole hit from FBDD into a novel series of indazoles as ketohexokinase inhibitors” (Bioorg Med Chem Lett, 2011):

Tests used:
[1] = target: T1, Ketohexokinase (Homo sapiens, UniProt P50053); assay: Inhibition of KHK-mediated conversion of D-fructose to fructose-1-phosphate after 60 mins by high throughput mass spectrometry analysis
T1 sequence (P50053 whole entry): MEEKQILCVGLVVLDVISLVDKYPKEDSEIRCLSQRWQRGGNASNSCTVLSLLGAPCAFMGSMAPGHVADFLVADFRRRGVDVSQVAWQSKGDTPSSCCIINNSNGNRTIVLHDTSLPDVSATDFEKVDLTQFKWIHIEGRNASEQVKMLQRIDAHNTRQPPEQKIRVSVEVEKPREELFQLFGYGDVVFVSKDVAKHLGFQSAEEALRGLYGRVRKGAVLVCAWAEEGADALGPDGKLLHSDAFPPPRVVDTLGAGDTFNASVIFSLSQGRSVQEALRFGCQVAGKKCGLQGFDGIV
Summary of the method: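 KHK enzyme assay at 25 °C with 200 µM fructose, 100 µM ATP and 2 nM KHK under steady-state conditions for 60 min. Fructose-1-P product read out by high-throughput mass spectrometry (RapidFire). 12-point dose–response curve used to derive IC50. 384-well format.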

[2] = Inhibition of sodium channel at 10 uM
[3] = Half life in rat at 10 mg/kg, po after 24 hrs; type: ADME, organism-based; parameters: dose 10 mg/kg, route oral; conditions: in vivo
Summary of the method: (§1)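 Rat pharmacokinetics over 24 h. Oral dose 10 mg/kg and iv dose 2 mg/kg.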

[4] = Cmax in rat at 10 mg/kg, po after 24 hrs; type: ADME, organism-based; parameters: dose 10 mg/kg, route oral; conditions: in vivo; summary of the method: as §1
[5] = test system: Rattus norvegicus; assay: AUClast in rat at 10 mg/kg, po after 24 hrs; type: ADME, organism-based, Plasma; parameters: time < 24 hr, dose 10 mg/kg, route oral; conditions: in vivo; summary of the method: as §1
[6] = Volume of distribution at steady state in rat at 2 mg/kg, iv after 24 hrs; type: ADME, organism-based; parameters: dose 2 mg/kg, route intravenous; conditions: in vivo, read-out: Vdss; summary of the method: as §1
[7] = Clearance in rat at 2 mg/kg, iv after 24 hrs; type: ADME, organism-based; parameters: dose 2 mg/kg, route intravenous; conditions: in vivo; summary of the method: as §1
[8] = Bioavailability in rat at 10 mg/kg, po after 24 hrs; conditions: in vivo
[9] = Metabolic stability in rat liver microsomes assessed as compound remaining after 10 mins; type: ADME, Microsome; conditions: read-out: Stability

Compound	IC50 [1]	further results
CSc1nn(-c2cccc(C)c2)c2cc(C3=CCNCC3)ccc12	0.034 µM	–
CSc1nn(-c2ccccc2)c2c(C3=CCNCC3)cccc12	11.5 µM	–
CSc1nn(-c2ccccc2)c2cc(C3CCNCC3)ccc12	0.33 µM	–
CCc1nn(-c2ccccc2)c2cc(N3CCN(C4CCNCC4)CC3)ccc12	–	inhibition [2]: 61%
CSc1nn(-c2ccccc2)c2cc(N3CCN(C4CCNCC4)CC3)ccc12	0.67 µM	–
CCc1nn(-c2ccccc2)c2cc(N3CC4CNCC4C3)ccc12 (configuration not stated)	–	half-life [3]: 3.41 h; Cmax [4]: 619 ng/mL; AUClast [5]: 5680 ng·h/mL; Vd [6]: 7.81 L/kg; clearance [7]: 28.9 mL/min/kg; bioavailability [8]: 98.8%
CSc1nn(-c2ccccc2)c2cc(C3=CCNCC3)ccc12	0.08 µM	remaining at 10 min [9]: 72%
CSc1nn(-c2ccc([N+](=O)[O-])cc2)c2cc(C3=CCNCC3)ccc12	0.48 µM	–
COc1ccc(-n2nc(SC)c3ccc(C4=CCNCC4)cc32)cc1	0.087 µM	–
CSc1nn(-c2ccccc2)c2cc(NC(=O)CC3CCNCC3)ccc12	0.68 µM	–
CSc1nn(-c2ccc(F)cc2)c2cc(C3=CCNCC3)ccc12	0.023 µM	remaining at 10 min [9]: 105%
CSc1nn(-c2ccccc2)c2c(OCC3CCNCC3)cccc12	0.24 µM	–
CSc1nn(-c2ccccc2)c2c(OC3CCNCC3)cccc12	1.68 µM	–
Cn1nc(-c2ccccc2)c2cc(N3CCNCC3)ccc21	1.28 µM	–
CCc1nn(-c2ccccc2)c2cc(N3CCN(C4CCNC4)CC3)ccc12 (configuration not stated)	0.92 µM	half-life [3]: 19.6 h; Cmax [4]: 399 ng/mL; AUClast [5]: 4890 ng·h/mL; Vd [6]: 13.9 L/kg; clearance [7]: 21.2 mL/min/kg; bioavailability [8]: 72.4%
CCc1nc(-c2ccccc2)n2cc(N3CCNCC3)ccc12	> 20 µM	–
CSc1nn(-c2cccc(F)c2)c2cc(C3=CCNCC3)ccc12	0.042 µM	remaining at 10 min [9]: 96%
CSc1nn(-c2ccccc2)c2cc(-c3ccncc3)ccc12	> 10 µM	–
